Measurements from ChEMBL document CHEMBL1145683, “Structure-cytotoxicity relationships of some helenanolide-type sesquiterpene lactones” (J Nat Prod, 1997).
pIC50: −log10 of the molar value.

Experiments:
[1] = Cytotoxicity against mouse cloned EN2 cells after 2 hrs by MTT assay; format: functional, cell-based; conditions: EN2, 2 h
Summary of the method: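 Murine EN2 Ehrlich ascites cells (RPMI 1640, 10% heat-inactivated FBS, exponential growth, >95% trypan blue exclusion), 500 cells/well, exposed 2 h at 37 °C, 5% CO2. Compound washed out in three spin steps, then 72 h further culture. MTT added for 3 h 45 min, formazan dissolved in DMSO, A550 read. IC50 = 50% growth inhibition vs medium-blank-corrected control; mean ± SD, n≥3.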

[2] = Cytotoxicity against mouse cloned EN2 cells after 72 hrs by MTT assay; format: functional, cell-based; conditions: EN2, 72 h
Summary of the method: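 EN2 murine cloned Ehrlich ascites line, grown in suspension in RPMI 1640 with 10% heat-inactivated FBS and used in exponential growth. 500 cells/well, continuous 72 h compound exposure at 37 °C, 5% CO2. Stocks 10 mM in EtOH or DMSO. Read-out: MTT reduction over 3 h 45 min, formazan in DMSO, A550. IC50 is 50% growth inhibition relative to control; mean ± SD, n≥3.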

SMILES | pIC50 [1] | pIC50 [2]
C=C1C(=O)O[C@@H]2C[C@@H](C)[C@@H]3[C@@H](O)C[C@@H](OC(=O)/C(C)=C/C)[C@@]3(C)[C@@H](O)[C@H]12 | 3.94 | 4.98
CC(C)CC(=O)O[C@H]1[C@@H]2[C@H](C)C(=O)O[C@@H]2C[C@@H](C)[C@@H]2C=CC(=O)[C@]21C | 4.70 | 5.77
C=C1C(=O)O[C@@H]2C[C@@H](C)[C@@H]3[C@@H](OC(C)=O)C[C@@H](O)[C@@]3(C)C[C@H]12 | 3.99 | 4.97
C=C1C(=O)O[C@@H]2C[C@@H](C)[C@@H]3C=CC(=O)[C@@]3(C)[C@@H](O)[C@H]12 [HELENALIN] | 5.62 | 6.41
C=C1C(=O)O[C@@H]2C[C@@H](C)[C@@H]3C=CC(=O)[C@@]3(C)[C@@H](OC(=O)CC(C)C)[C@H]12 | 5.49 | 6.14
C=C1C(=O)O[C@@H]2C[C@@H](C)[C@@H]3[C@@H](OC(C)=O)C[C@@H](O)[C@@]3(C)[C@@H](O)[C@H]12 [CHAMISSONOLIDE] | 3.97 | 5.12
CC(=O)O[C@H]1[C@@H]2[C@H](C)C(=O)O[C@@H]2C[C@@H](C)[C@@H]2C=CC(=O)[C@]21C | 4.37 | 5.46
C=C1C(=O)O[C@H]2C[C@@H](C)[C@@H]3C=CC(=O)[C@@]3(C)[C@@H](OC(C)=O)[C@H]12 [BIGELOVIN] | 5.70 | 6.44
C/C=C(\C)C(=O)O[C@H]1[C@@H]2[C@H](C)C(=O)O[C@@H]2C[C@@H](C)[C@@H]2[C@@H](O)CC(=O)[C@]21C | < 4.00 | 4.12
C=C1C(=O)O[C@H]2C[C@@H](C)[C@@H]3C=CC(=O)[C@@]3(C)[C@H](O)[C@H]12 [MEXICANIN I] | 5.57 | 6.25
C=C1C(=O)O[C@H]2C[C@@H](C)[C@@H]3C=CC(=O)[C@@]3(C)[C@H](OC(=O)CC(C)C)[C@H]12 | 5.27 | 6.00
C=C1C(=O)O[C@@H]2C[C@@H](C)[C@@H]3C=CC(=O)[C@@]3(C)[C@@H](OC(=O)C(C)C)[C@H]12 [HELENALINISOBUTYRATE] | 5.89 | 6.77
C=C1C(=O)O[C@@H]2C[C@@H](C)[C@@H]3[C@@H](O)C[C@@H](O)[C@@]3(C)C[C@H]12 | – | 4.82
C[C@@H]1C[C@H]2OC(=O)[C@@H](C)[C@H]2[C@H](O)[C@]2(C)C(=O)C=C[C@@H]12 | 3.89 | 5.19
C=C1C(=O)O[C@@H]2C[C@@H](C)[C@@H]3C=CC(=O)[C@@]3(C)[C@@H](OC(C)=O)[C@H]12 [ANGUSTIBALIN] | 5.89 | 6.66
C=C1C(=O)O[C@@H]2C[C@@H](C)[C@@H]3[C@@H](O)C[C@@H](O)[C@@]3(C)[C@@H](O)[C@H]12 | – | 4.87
C=C1C(=O)O[C@@H]2C[C@@H](C)[C@@H]3C=CC(=O)[C@@]3(C)[C@@H](OC(=O)/C(C)=C/C)[C@H]12 | 5.28 | 6.00
C=C1C(=O)O[C@@H]2C[C@@H](C)[C@@H]3[C@@H](O)C[C@@H](O)[C@@]3(C)[C@@H](OC(=O)/C(C)=C/C)[C@H]12 | < 4.00 | 4.68
C/C=C(\C)C(=O)O[C@H]1[C@@H]2[C@H](C)C(=O)O[C@@H]2C[C@@H](C)[C@@H]2C=CC(=O)[C@]21C | 4.72 | 5.59
C=C1C(=O)O[C@@H]2C[C@@H](C)[C@@H]3[C@@H](O)CC(=O)[C@@]3(C)[C@@H](OC(=O)/C(C)=C/C)[C@H]12 [ARNIFOLIN] | 4.21 | 5.40
CC(=O)O[C@H]1C[C@@H](O)[C@]2(C)[C@@H]1[C@H](C)C[C@H]1OC(=O)[C@@H](C)[C@H]1[C@@H]2O | < 4.00 | < 4.00
